Test results as given in ChEMBL document CHEMBL3045148, “nematicidal carboxylic acids and aldehydes from Melia azedarach fruits” (J Agric Food Chem, 2010).
Converted amounts (≈) assume the structure as drawn.

Experiments:
Meloidogyne incognita [1] = experiment: Nematicidal activity against Meloidogyne incognita J2 (root-knot nematode) assessed as paralysis measured after 1 day at 28 degC; assay type: functional, organism-based; settings: 24 h
How it was run: (§1)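 Freshly hatched (24 h) M. incognita J2 were taken from infested tomato roots. Each well held 25 J2 immersed in test solution, kept in the dark at 28 °C. Ethanol stocks were diluted in water with Tween-20 (final ethanol ≤1%, Tween-20 ≤0.3% v/v); water-soluble acids were made up in water. J2 were scored motile or paralyzed by inverted microscope and corrected for water-control paralysis (Schneider-Orelli). EC50 came from log-logistic regression; two experiments, six replicates each.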

Meloidogyne incognita [2] = experiment: Nematicidal activity against Meloidogyne incognita J2 (root-knot nematode) assessed as paralysis measured after 1 hr at 28 degC; assay type: functional, organism-based; how it was run: as §1
Meloidogyne incognita [3] = experiment: Nematicidal activity against Meloidogyne incognita J2 (root-knot nematode) assessed as paralysis measured after 1 day at 28 degC by fumigant assay; assay type: functional, organism-based; settings: 24 h
How it was run: (§2)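 Vapour-exposure microwell test with 24 h-old J2 from infested tomato roots, kept in the dark at 28 °C. Test solution went into one well and J2 in tap water into the four adjacent wells, with one dose per plate. Paralysis in the adjacent wells (120 J2 per replicate) was scored by microscope as motile or paralyzed and corrected for water-control paralysis (Schneider-Orelli). Two experiments, six replicates.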

Meloidogyne incognita [4] = experiment: Nematicidal activity against Meloidogyne incognita J2 (root-knot nematode) assessed as paralysis measured at 500 ug/mL by fumigant assay; assay type: functional; how it was run: as §2

SMILES	EC50 (Meloidogyne incognita [1]) [µg/mL]	EC50 (Meloidogyne incognita [2]) [µg/mL]	EC50 (Meloidogyne incognita [3]) [µg/mL]	Activity (Meloidogyne incognita [4]) [µg/mL]
O=Cc1ccc(CO)o1 [AES-103]	45.7 (≈ 362 µM)	> 100		
O=Cc1ccco1 [FURFURAL]	8.5 (≈ 88.5 µM)	11.4 (≈ 119 µM)	24.1 (≈ 251 µM)	
CC(=O)O [ACETIC ACID]	38.3 (≈ 638 µM)	64 (≈ 1070 µM)		
OCc1ccco1 [FURFURYL ALCOHOL]	41.2 (≈ 420 µM)	> 100		
CCCCCCCCCCCCCCCC(=O)O [PALMITIC ACID]	> 500	> 500		
CCCC(=O)O [BUTYRIC ACID]	40.7 (≈ 462 µM)	69.8 (≈ 792 µM)		>30
CCOP(=O)(SC(C)CC)N1CCSC1=O (stereo not given) [FOSTHIAZATE]	0.4 (≈ 1.41 µM)	3.3 (≈ 11.6 µM)		
CCCCCCCCCC(=O)O [DECANOIC ACID]	248 (≈ 1440 µM)	354 (≈ 2050 µM)		
CCCCCC(=O)O [HEXANOATE]	41.1 (≈ 354 µM)	88.7 (≈ 764 µM)		
